We go through five molecules from ChEMBL document CHEMBL1128383, “Potent, orally active, competitive N-methyl-D-aspartate (NMDA) receptor antagonists are substrates for a neutral amino acid uptake system in Chinese hamster ovary cells” (J Med Chem, 1995).

Series [1] can be described thus: Therapeutic index(TI) expressed as ratio of ataxia ED50 to the MES ED50 was determined. Conditions: read-out: TI.
Series [2] concerns the target Glutamate NMDA receptor. Put plainly: Inhibition of NMDA receptor binding affinity in rat brain synaptosomal membrane using [3H]glutamate as radioligand. In kind it is cell membranes. The method, boiled down: (§1)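 Displacement of radioligand ([3H]glutamate, [3H]glycine or [3H]CGP 39653) from rat cortex synaptosomal membranes. IC50 values are means of at least two experiments, each run in triplicate.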

Series [3] concerns the target Glutamate NMDA receptor. Briefly: Inhibition of NMDA receptor binding affinity in rat brain synaptosomal membrane by using [3H]glycine as radioligand. In kind it is cell membranes. The method, boiled down: (§2)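 Displacement of the named radioligand from rat cortex synaptosomal membranes, following previously reported procedures. IC50 values are means of at least two experiments, each run in triplicate.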

The target of series [4] is Glutamate NMDA receptor. Briefly: Inhibition of NMDA receptor binding affinity in rat brain synaptosomal membrane was determined by [3H]-CGP- 39653 as radioligand. In kind it is cell membranes. The gist of the method:
as §2

Series [5] has as its target Glutamate NMDA receptor. Put plainly: Inhibition of receptor binding affinity in rat brain synaptosomal membrane was determined by [3H]-CGP- 39653 as radioligand. Format: cell membranes. The method, boiled down:
as §1

Series [6] addresses Glutamate NMDA receptor. Put plainly: Inhibition of NMDA receptor binding affinity in rat brain synaptosomal membrane using [3H]glycine as radioligand. Format: cell membranes. The gist of the method: as §1
The species named for series [7] is Mus musculus. Briefly: Potent oral activity in MES mice. In kind it is functional.
The target in series [8] is Glutamate NMDA receptor. Briefly: Inhibition of receptor binding affinity in […] measured using LDH release. The method, boiled down: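 Neuronal cell-culture excitotoxicity assay. Cell death is induced by a 5 min application of 100 μM NMDA and read out as lactate dehydrogenase release. The value is the compound concentration needed to prevent cell death.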
(LDH in the medium is a marker of cell lysis.)

Series [9] concerns Mus musculus. Briefly: Maximal electroshock results in mice by iv administration of 3 mg/kg expressed as 50% effective dose. Format: functional.
Series [10] has as its system Mus musculus. Briefly: Maximal electroshock (MES) results in mice by iv administration of 10 mg/kg expressed as number of animals protected by total 5 animals tested after 2 hr was reported. Format: functional. The gist of the method: (§3)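 Adult male CF-1 mice (18–24 g) dosed iv, mg/kg. At 15 min, 1 h and 2 h after dosing, a 60 Hz sinusoidal current (50 mA base to peak, 0.2 s) is applied through corneal electrodes smeared with electrolyte jelly. Protection means no tonic hindlimb extension. Ataxia is scored by inverted screen. Data are expressed as animals affected per animals tested, 5 per group.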
For orientation: The maximal electroshock test induces tonic seizures with an electrical stimulus.

Series [11] deals with Mus musculus. Put plainly: Maximal electroshock (MES) results in mice by iv administration of 30 mg/kg expressed as number of animals ataxia by total 5 animals tested after 2 hr was reported. In kind it is functional. The method, boiled down: as §3
The subject of series [12] is Mus musculus. Put plainly: Maximal electroshock (MES) results in mice by iv administration of 30 mg/kg expressed as number of animals protected by total 5 animals tested after 1 hr was reported. Format: functional. The method, boiled down: as §3
Series [13] has as its system Mus musculus. Put plainly: Maximal electroshock (MES) results in mice by iv administration of 10 mg/kg expressed as number of animals protected by number of animals tested after 1 hr was reported. Format: functional. The method, boiled down:
as §3

Series [14] concerns Mus musculus. Briefly: Maximal electroshock (MES) results in mice by iv administration of 30 mg/kg expressed as number of animals ataxia by total 5 animals tested after 1 hr was reported. Format: functional. The method, boiled down:
as §3

The test system of series [15] is Mus musculus. Briefly: Maximal electroshock (MES) results in mice by iv administration of 10 mg/kg expressed as number of animals protected by number of animals tested after 15 min was reported. In kind it is functional. The method, boiled down: as §3
Series [16] deals with Mus musculus. Briefly: Maximal electroshock (MES) results in mice by iv administration of 10 mg/kg expressed as number of animals ataxia by total 5 animals tested after 2 hr was reported. In kind it is functional. The gist of the method:
as §3

Series [17] concerns Mus musculus. Briefly: Maximal electroshock (MES) results in mice by iv administration of 30 mg/kg expressed as number of animals protected by total 5 animals tested after 15 min was reported. Format: functional. The gist of the method: as §3
The test system of series [18] is Mus musculus. Put plainly: Maximal electroshock (MES) results in mice by iv administration of 10 mg/kg expressed as number of animals ataxia by number of animals tested after 1 hr was reported. In kind it is functional. The gist of the method: as §3
Series [19] deals with Mus musculus. Put plainly: Maximal electroshock (MES) results in mice by iv administration of 30 mg/kg expressed as number of animals ataxia by total 5 animals tested after 15 min was reported. Format: functional. The method, boiled down: as §3
Series [20] relates to Mus musculus. Briefly: Maximal electroshock (MES) results in mice by iv administration of 10 mg/kg expressed as number of animals ataxia by number of animals tested after 15 min was reported. In kind it is functional. The method, boiled down:
as §3

The subject of series [21] is Mus musculus. Briefly: Maximal electroshock (MES) results in mice by iv administration of 30 mg/kg expressed as number of animals protected by total 5 animals tested after 2 hr was reported. Format: functional. The gist of the method:
as §3

Where only a bound is given, the exact number is not on record here.

With `O=C(O)C1CN(CCCP(=O)(O)O)CCN1` (stereo not given), in [1], the selectivity ratio is 2.21. The 50% inhibitory concentration (IC50) at Glutamate NMDA receptor [2] is 837 nM; at Glutamate NMDA receptor [3] it was greater than 200 µM; at Glutamate NMDA receptor [4] it was 148 nM.
Regarding `N[C@@H](Cc1cc(CP(=O)(O)O)cc(-c2cccc3ccccc23)c1)C(=O)O`, the IC50 on Glutamate NMDA receptor [5] is 6 nM; at Glutamate NMDA receptor [6], 65.4 µM; on Glutamate NMDA receptor [8], 50 nM; on Glutamate NMDA receptor [2], 15 nM. The selectivity ratio in series [1] was determined as 2.28. The 50% effective dose (ED50) in the series listed under Mus musculus [7] was 5 mg/kg; with Mus musculus [9], 0.53 mg/kg.
Turning to `N[C@H](Cc1cc(CP(=O)(O)O)cc(-c2cccc3ccccc23)c1)C(=O)O`, the Protected in the series with Mus musculus [10] is given as 1; in the series on Mus musculus [12] it was 3; in the series with Mus musculus [13], 0; in the series with Mus musculus [15] it was 0; in the series on Mus musculus [17] it was 3; with Mus musculus [21], 5. The Ataxia with Mus musculus [11] is recorded as 0; in the series on Mus musculus [14] it was 0; with Mus musculus [16] it was 0; in the series on Mus musculus [18] it was 0; in the series on Mus musculus [19], 1; with Mus musculus [20] it was 0. Besides, the IC50 was 250 nM at Glutamate NMDA receptor [5] and 320 nM on Glutamate NMDA receptor [2].
Consider `N[C@@H](Cc1cc(-c2ccccc2)cc(CP(=O)(O)O)c1[N+](=O)[O-])C(=O)O`, for which the figures for the IC50 on Glutamate NMDA receptor [5], on Glutamate NMDA receptor [6] and at Glutamate NMDA receptor [2] were 1080 nM, 11.5 µM and 2300 nM, respectively.
Turning to `N[C@H](Cc1cc(CP(=O)(O)O)cc(-c2ccc3ccccc3c2)c1)C(=O)O`, the IC50 at Glutamate NMDA receptor [5] was 590 nM; on Glutamate NMDA receptor [2], 650 nM.

The IC50 is the concentration needed to halve the response being measured. A high value points to a need for much substance. What is called ED50 is the dose at which the effect has come halfway, by size or by number of responders.
